Reference: ChEMBL document CHEMBL3425454, “Synthesis, biological evaluation and modeling studies of terphenyl topoisomerase IIα inhibitors as anticancer agents” (Eur J Med Chem, 2015)
Activity calls are given as the source filed them. No cut-off for these calls is given here.

Columns and labels:
MDA-MB-435 = assay: Cytotoxicity against human MDA-MB-435 cells assessed as cell growth inhibition after 72 hrs by MTT assay; assay type: functional, cell-based; settings: MDA-MB-435, 72 h
Summary of the method: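 MDA-MB-435 cells treated in triplicate with a range of concentrations for 72 h at 37°C, 5% CO2. Medium then replaced, MTT (5 mg/mL) added for 4 h, followed by overnight lysis in 10% SDS/5% isobutanol/12 mM HCl. Absorbance read at 590 nm; inhibition computed against control and blank wells. IC50 = concentration giving 50% growth inhibition, mean±SD of three experiments.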

[1] = target: DNA topoisomerase 2-alpha (Homo sapiens) (UniProt P11388); assay: Inhibition of human recombinant topoisomerase-2 alpha assessed as conversion of negatively supercoiled plasmid DNA pBR322 to relaxed DNA at 100 uM after 30 mins by agarose gel electrophoresis
Summary of the method: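 Recombinant human TOP2α (1 unit) incubated with 0.5 μg supercoiled pBR322 in 10 mM Tris-HCl pH 7.9, 50 mM NaCl, 50 mM KCl, 5 mM MgCl2, 1 mM EDTA, 1 mM ATP, BSA; 30 min at 30 °C. Stopped with 7 mM EDTA. Products resolved on 1% agarose in TAE at 5 V/cm for 2 h and stained with ethidium bromide. Performed at least in duplicate.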

[2] = target: T1, Topoisomerase I (Bos taurus) (UniProt Q2HPH0); assay: Inhibition of calf thymus topoisomerase-1 assessed as conversion of negatively supercoiled plasmid DNA pBR322 to relaxed DNA at 100 uM after 30 mins by agarose gel electrophoresis
T1 sequence (whole entry): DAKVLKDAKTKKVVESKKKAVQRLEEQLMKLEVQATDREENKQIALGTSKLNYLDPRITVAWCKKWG
Summary of the method: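 Relaxation of 0.5 μg supercoiled pBR322 by 1 unit calf thymus TOP1 in 10 mM Tris-HCl pH 7.9, 150 mM NaCl, 0.1% BSA, 1 mM spermidine, 5% glycerol; 30 min at 37 °C. Reaction stopped with sarcosyl/bromophenol blue/glycerol. Products run on 1% agarose in TAE at 5 V/cm for 2 h and stained with ethidium bromide (0.5 μg/mL). Performed at least in duplicate.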

[3] = target: DNA topoisomerase 2-alpha (Homo sapiens) (UniProt P11388); assay: Inhibition of human recombinant topoisomerase-2 alpha-mediated DNA cleavage using circular supercoiled plasmid DNA as substrate
[4] = target: DNA topoisomerase 2-alpha (Homo sapiens) (UniProt P11388); assay: Inhibition of human recombinant topoisomerase-2 alpha assessed as topoisomerase poison activity using circular supercoiled plasmid DNA as substrate

DNA topoisomerase 2-alpha (Homo sapiens), sequence (P11388 whole entry): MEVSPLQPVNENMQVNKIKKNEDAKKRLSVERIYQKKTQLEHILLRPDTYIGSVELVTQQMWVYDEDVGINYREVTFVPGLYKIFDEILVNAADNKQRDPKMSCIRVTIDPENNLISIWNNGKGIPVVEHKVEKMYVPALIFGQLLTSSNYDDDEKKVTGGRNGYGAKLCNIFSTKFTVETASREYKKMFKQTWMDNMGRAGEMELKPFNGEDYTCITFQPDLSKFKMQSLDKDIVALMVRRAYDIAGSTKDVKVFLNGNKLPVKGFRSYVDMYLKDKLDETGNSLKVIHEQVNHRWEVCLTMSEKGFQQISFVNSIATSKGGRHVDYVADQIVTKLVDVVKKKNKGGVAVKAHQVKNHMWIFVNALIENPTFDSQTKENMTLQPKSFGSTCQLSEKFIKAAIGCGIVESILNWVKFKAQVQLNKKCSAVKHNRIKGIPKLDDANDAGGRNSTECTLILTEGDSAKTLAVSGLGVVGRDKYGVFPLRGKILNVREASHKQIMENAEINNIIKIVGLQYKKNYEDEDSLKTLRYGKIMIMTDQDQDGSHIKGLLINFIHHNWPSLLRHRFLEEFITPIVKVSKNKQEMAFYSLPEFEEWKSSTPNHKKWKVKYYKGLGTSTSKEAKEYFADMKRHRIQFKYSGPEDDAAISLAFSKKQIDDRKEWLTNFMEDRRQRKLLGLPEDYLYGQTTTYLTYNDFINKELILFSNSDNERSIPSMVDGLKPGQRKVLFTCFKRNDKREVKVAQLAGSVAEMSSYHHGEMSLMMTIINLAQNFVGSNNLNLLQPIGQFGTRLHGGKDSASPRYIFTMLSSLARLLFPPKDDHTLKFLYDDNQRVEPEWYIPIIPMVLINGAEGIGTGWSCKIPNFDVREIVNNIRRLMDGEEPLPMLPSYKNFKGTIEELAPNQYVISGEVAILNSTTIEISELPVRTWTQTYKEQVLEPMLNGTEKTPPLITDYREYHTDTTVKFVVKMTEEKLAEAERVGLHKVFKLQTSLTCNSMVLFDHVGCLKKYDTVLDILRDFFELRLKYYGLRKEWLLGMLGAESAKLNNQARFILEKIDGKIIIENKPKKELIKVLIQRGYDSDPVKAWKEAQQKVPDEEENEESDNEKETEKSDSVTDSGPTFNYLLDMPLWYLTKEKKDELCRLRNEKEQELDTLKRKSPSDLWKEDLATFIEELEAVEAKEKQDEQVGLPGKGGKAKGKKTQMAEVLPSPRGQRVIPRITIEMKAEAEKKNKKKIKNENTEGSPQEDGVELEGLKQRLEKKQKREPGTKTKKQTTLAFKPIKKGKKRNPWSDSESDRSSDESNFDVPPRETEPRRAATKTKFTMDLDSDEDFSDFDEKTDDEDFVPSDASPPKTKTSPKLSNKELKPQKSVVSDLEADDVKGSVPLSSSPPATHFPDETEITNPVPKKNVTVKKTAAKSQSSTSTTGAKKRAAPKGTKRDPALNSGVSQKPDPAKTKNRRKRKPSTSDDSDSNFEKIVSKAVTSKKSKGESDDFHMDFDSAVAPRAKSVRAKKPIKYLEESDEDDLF

| SMILES | IC50 (MDA-MB-435) [µM] | other results |
| --- | --- | --- |
| O=C(O)c1ccc(-c2ccc(-c3ccc(O)c(O)c3)c(O)c2O)cc1 | > 100 |  |
| COc1c(-c2ccc(O)cc2)ccc(-c2ccc(C(=O)O)c(O)c2)c1OC | > 100 |  |
| COc1ccc(-c2ccc(-c3ccc(C(=O)O)cc3)c(OC)c2OC)cc1OC | > 100 |  |
| O=C(O)c1cc(-c2ccc(-c3ccc(O)cc3)c(O)c2O)ccc1O | 99.8 |  |
| COc1c(-c2ccc(O)cc2)ccc(-c2ccc(O)cc2)c1OC | 14.7 | inhibition [1]: Active |
| Oc1ccc(-c2ccc(-c3ccc(O)c(O)c3)c(O)c2O)cc1O | 3.96 | inhibition [2]: Active; inhibition [1]: Active; inhibition [3]: Active; inhibition [4]: inactive |
| O=C(O)c1ccc(-c2ccc(-c3ccc(O)cc3)c(O)c2O)cc1O | 36.8 |  |
| COc1c(-c2ccc(O)cc2)ccc(-c2ccc(O)c(C(=O)O)c2)c1OC | > 100 |  |
| COc1ccc(-c2ccc(-c3ccc(OC)c(OC)c3)c(OC)c2OC)cc1OC | 90.8 |  |
| COc1ccc(-c2ccc(-c3ccc(OC)cc3)c(OC(C)=O)c2OC(C)=O)cc1 | 96.8 |  |
| CCOc1c(-c2ccc(OC)c(OC)c2)ccc(-c2ccc(OC)c(OC)c2)c1OCC | > 100 |  |
| COc1ccc(-c2cccc(OC)c2OC)cc1OC | 23.1 |  |
| COc1cc([C@@H]2c3cc4c(cc3[C@@H](O[C@@H]3O[C@@H]5CO[C@@H](C)O[C@H]5[C@H](O)[C@H]3O)[C@H]3COC(=O)[C@H]23)OCO4)cc(OC)c1O [ETOPOSIDE] | 2.81 | inhibition [1]: Active |
| COC(=O)c1ccc(-c2ccc(-c3ccc(O)cc3)c(OC)c2OC)cc1O | 20.9 |  |
| COC(=O)c1cc(-c2ccc(-c3ccc(O)cc3)c(OC)c2OC)ccc1O | 44.8 |  |
| COc1ccc(-c2ccc(-c3ccc(OC)c(OC)c3)c(OC(C)=O)c2OC(C)=O)cc1OC | > 100 |  |
| Oc1ccc(-c2ccc(-c3ccc(O)cc3)c(O)c2O)cc1 | > 100 |  |
| COc1c(-c2ccc(O)c([N+](=O)[O-])c2)ccc(-c2ccc(O)c([N+](=O)[O-])c2)c1OC | 61.8 |  |
| CCOc1c(-c2ccc(O)cc2)ccc(-c2ccc(O)cc2)c1OCC | 41.8 |  |
| O=[N+]([O-])c1cc(-c2ccc(O)c([N+](=O)[O-])c2)ccc1O | > 100 |  |
| Oc1ccc(-c2ccc(-c3ccc(O)c(O)c3)c(O)c2O)cc1 | 4.1 |  |
